Screens as filed in PubChem BioAssay.
PTK2B oligo ant: antagonists of Pyk2 self-association, primary screen, Q293 cells, FERM NanoBiT luminescence, HTS | actives 0.83% (n = 99,000) | AID 1347419, 2020 | Protein-tyrosine kinase 2-beta (Homo sapiens), Q14289 | z-score (the deposit names both 25 µM and 10 µM) | active compounds read low;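 active = Z-score of -3 or lower, scaled per plate to the spread of control and sample wells; inactive = z-score above -3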;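 note: negative z-score means lost luminescence so less FERM oligomerization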
Target sequence (Q14289 whole entry, looked up): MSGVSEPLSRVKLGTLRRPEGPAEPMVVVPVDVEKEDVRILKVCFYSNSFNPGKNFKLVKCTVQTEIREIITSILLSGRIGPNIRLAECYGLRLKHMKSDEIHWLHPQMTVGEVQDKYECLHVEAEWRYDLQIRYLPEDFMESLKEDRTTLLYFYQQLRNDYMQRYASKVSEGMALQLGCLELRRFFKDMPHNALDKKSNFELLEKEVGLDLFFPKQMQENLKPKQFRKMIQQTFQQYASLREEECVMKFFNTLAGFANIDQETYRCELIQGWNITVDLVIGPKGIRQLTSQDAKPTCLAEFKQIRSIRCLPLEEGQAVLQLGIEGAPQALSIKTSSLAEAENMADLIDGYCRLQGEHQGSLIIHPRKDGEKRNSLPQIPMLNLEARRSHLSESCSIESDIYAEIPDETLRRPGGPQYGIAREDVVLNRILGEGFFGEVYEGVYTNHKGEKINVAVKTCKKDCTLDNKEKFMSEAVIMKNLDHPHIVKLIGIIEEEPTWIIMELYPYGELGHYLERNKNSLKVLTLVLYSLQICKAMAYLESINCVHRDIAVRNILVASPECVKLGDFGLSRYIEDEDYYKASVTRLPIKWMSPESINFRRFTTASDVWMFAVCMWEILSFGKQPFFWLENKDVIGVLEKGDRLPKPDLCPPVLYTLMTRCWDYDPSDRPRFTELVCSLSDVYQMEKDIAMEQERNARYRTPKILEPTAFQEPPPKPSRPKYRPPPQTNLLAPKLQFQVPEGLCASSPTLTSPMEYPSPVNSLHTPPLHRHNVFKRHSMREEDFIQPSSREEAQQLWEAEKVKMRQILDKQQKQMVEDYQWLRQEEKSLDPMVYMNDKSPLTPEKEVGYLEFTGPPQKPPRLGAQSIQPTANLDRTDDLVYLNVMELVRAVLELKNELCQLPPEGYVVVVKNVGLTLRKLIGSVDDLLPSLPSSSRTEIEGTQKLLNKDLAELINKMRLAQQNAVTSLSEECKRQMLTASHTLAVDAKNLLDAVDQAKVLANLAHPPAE
cytoskel mod: modifiers of F-actin cytoskeleton organization, primary screen, imaging, HUVEC, phalloidin staining, high-content imaging | HUVEC TNFa F-actin phalloidin imaging | inhibition, % at 2 µM | actives 0.18% (n = 91,000) | AID 836, 2007;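 active = inhibition above the batch mean plus 3 SD and confirmed as a hit by visual image inspection, cut at about 30% in these data, passing the limit was not always enough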
Jurkat tox 60K: cytotoxicity toward Jurkat T cells, primary screen, cytotoxicity control, cell-based, Jurkat E6.1, 60K MLSMR library; Jurkat E6.1 viability, ATP luminescence, 48 h; inhibition, % at 4 µM; actives 1.2% (n = 56,000);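 active = inhibition above the mean inhibition of all tested compounds plus 3 SD, cut at about 28% in these data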
H69AR growth 86K: proliferation blockers of H69AR lung cancer cells, primary screen, cell-based, human, 86K library; H69AR lung tumor viability, ATP luminescence, 72 h; active compounds read low; viability, % at 10 µM; actives 6% (n = 85,000); AID 598, 2007;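 active = viability at or below 40%; inactive = viability above 40%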;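 note: multidrug resistant small cell line overexpressing MRP-1 efflux transporter; 100% = mean luminescence of untreated control wells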
Lung fibro prol: antiproliferative effect on LL 47 fibroblasts – human, LL 47 cells, CellTiter-Glo luminescence, primary screen; LL 47 human lung fibroblast viability, ATP luminescence; active compounds read low; viability, % at 10 µM; actives 1.1% (n = 85,000); AID 719, 2007;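 active = viability at or below 50% in the single dose screen; inactive = viability above 50%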;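 note: compound exposure lasted 72 h before the ATP readout; 100% = median luminescence of untreated cell-only wells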
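Material: human lung fibroblast line LL 47, low passage; Evaluation: viability percentage against median untreated-cell control; Buffer or medium: 15% FBS in IMEM; Incubation: 72 h compound exposure at 37 °C after overnight plating; Dosing: 0.1% DMSO in all compound wells; Measured by: CellTiter-Glo luminescence.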
HUVEC prolif 384: inhibitors of HUVEC proliferation, primary screen, cell-based, 384-well; CellTiter-Glo luminescence, 72 h; active compounds read low; viability, % at 10 µM (by protocol); actives 1.1% (n = 86,000); AID 648, 2007;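 active = viability at or below 30%; inactive = viability above 30%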;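 note: 100% = median luminescence of DMSO-only cell control wells on each plate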
Numbers without * were called inactive; . = no result shown. A selection: hits, their analogues and other compounds. The true share with any hit is near 6%.

SMILES | PTK2B oligo ant | cytoskel mod | Jurkat tox 60K | H69AR growth 86K | Lung fibro prol | HUVEC prolif 384
Nc1c(C(=O)NCCN2CCOCC2)c2nc3ccccc3nc2n1CCc1ccccc1 | -2.1 | -20 | -10 | 47 | 87 | 58
CCn1c(SCC(=O)Nc2ccc(OCc3ccccc3)cc2)nnc1-c1ccco1 | -0.15 | . | 1 | . | 98 | 103
O=C(NC1CCCCC1)N1CCN(C(=O)c2ccco2)CC1 | -0.46 | . | . | 92 | 110 | 95
CCCCOc1ccc(/C(N)=N/O)cc1 | -0.68 | . | 7 | . | . | .
Cc1nc(N)c(C#N)c(-c2ccccc2)c1C | 0.17 | -2 | -1 | 83 | 104 | 79
Cc1ccc2c(c1C)NC(C)CC2C (centres undefined) | 0.07 | 11 | -2 | 80 | 88 | 91
CC(=O)CCN1CCOCC1 | 0.05 | 3 | . | 29* | 90 | 96
CCN(CC)c1ccc(C2Nc3cccc4cccc(c34)N2)c(O)c1 | -1.6 | 30 | . | 19* | 97 | 74
CCOCCCN1CN(S(=O)(=O)c2ccc(Cl)cc2)c2nc3ccccc3nc21 | 1.5 | 11 | . | 108 | 110 | 105
CCOC(=O)c1c(C)oc2c1c1c(c3ccccc32)OCN(Cc2cccnc2)C1 | -0.89 | 12 | 3 | 12* | 85 | 76
COc1cc(OC)c(-c2nc3cnccc3n2C)cc1OC | 0.42 | -2 | -2 | 99 | 107 | 96
CCCn1c(N2CCN(S(=O)(=O)Cc3ccccc3)CC2)nc2ccccc21 | -0.6 | -16 | 7 | 39* | 57 | 77
CCN(CC)CCN1C(=O)c2oc3ccccc3c(=O)c2C1c1ccccc1 (centres undefined) | 0.4 | . | 2 | . | 102 | 106
O=C(NCc1ccco1)c1ccccc1NS(=O)(=O)c1ccc(Br)s1 | -1.7 | -2 | . | 105 | 98 | 57
Nc1nc(SCC(=O)NC2CCCCCC2)[nH]c(=O)c1-c1ccccc1 | 0.54 | -10 | . | 100 | 91 | 87
Cc1ccc(-c2nnn(CCC(=O)NC3CCCC3)n2)cc1 | 0.83 | -19 | 0 | 104 | 114 | 102
CCOC(=O)c1c(NC(=O)C2CCCO2)sc(C(=O)OC(C)(C)C)c1C (centres undefined) | -0.36 | -17 | . | 10* | 85 | 72
O=[N+]([O-])c1ccc(Sc2nnnn2-c2ccccc2)c(Cl)c1 | -0.8 | 2 | . | 5.1* | 44* | 51
NS(=O)(=O)c1ccc(Nc2nc(-c3ccc(O)cc3O)cs2)cc1 | -0.43 | -21 | . | 58 | 101 | 93
O=C(c1cccc(C(F)(F)F)c1)N1CCOC12CCN(c1ncc(C(F)(F)F)cc1Cl)CC2 | 1.5 | 11 | . | 63 | 98 | 86
COC(=O)c1nn(-c2ccccc2)c(Sc2ccc(OC)cc2)c1/C=N/O | -0.08 | -22 | . | . | . | .
COc1ccccc1C(=O)N1CCNC(=O)C1CC(=O)Nc1cccc(C)c1 (centres undefined) | 1.7 | -22 | . | 95 | 104 | 94
Cc1ccc2c(c1)NC(=O)CC(c1ccccc1)=N2 | -1.3 | 10 | . | 87 | 106 | 104
O=C(NCCCN1CCCC1=O)c1cccc(C(F)(F)F)c1 | -0.46 | -33 | 0 | 89 | 93 | 97
CO/N=C/C(=N\Nc1ccc(OC)cc1)C(=O)c1ccc(OC)cc1 | -1.9 | 10 | . | 24* | 85 | 91
SMILES | PTK2B oligo ant | cytoskel mod | Jurkat tox 60K | H69AR growth 86K | Lung fibro prol | HUVEC prolif 384
COC(=O)C1=C(C)OC(N)=C(C#N)C1c1c(C)nn(-c2ccccc2)c1Cl (centres undefined) | -1.9 | -1 | . | 39* | 87 | 66
COc1cc(C(=O)Nc2nc3ccccc3s2)ccc1OCc1c(C)noc1C | -0.53 | 0 | . | 19* | 80 | 74
COc1ccc(NC(=O)CN2CCN(C3c4ccccc4-c4ccccc43)CC2)c(OC)c1 | -0.21 | 28 | 8 | 59 | 72 | 60
CCN(CC)c1ccc(C(=O)OCc2cc(=O)oc3cc(O)ccc23)cc1 | -3.1* | 6 | . | . | . | .
COc1ccc(C(=O)Nc2nc3cc(OC)c(OC)cc3c(=O)[nH]2)cc1 | 0.2 | 11 | 6 | 13* | 78 | 57
Cc1cc(NCC2CCCO2)n2c(nc3ccccc32)c1C#N (centres undefined) | -0.56 | 9 | . | 65 | 102 | 88
COc1ccc2nc(C)c(C(=O)OCCN(C)C)cc2c1 | . | . | 0 | 104 | 100 | 89
CCN(CC)CCCNC(=O)c1cc2c(-c3ccc(Cl)cc3)nn(C)c2s1 | . | -6 | 12 | 1.8* | 19* | 2.4*
CCCCC[n+]1ccn(C2=C([O-])c3ccccc3C(=O)/C2=N\S(=O)(=O)c2ccccc2)c1 | 0.63 | 5 | . | 25* | 76 | 11*
COc1ccccc1NCCC(=O)OCC(=O)Nc1ccc(Cl)cn1 | 1.5 | . | 0 | 96 | 98 | 97
O=S(=O)(Cc1ccc(Cl)cc1)c1ccccc1-c1nnc(-c2ccc(Cl)cc2)o1 | -0.19 | -1 | . | . | . | .
CC(NC(=O)Cc1ccc(F)cc1)C(c1cccs1)N1CCN(C)CC1 (centres undefined) | -0.57 | -1 | 3 | 78 | 109 | 102
CC(CCc1ccccc1)NC(=O)CSc1nc(N)cc(N)n1 (centres undefined) | -0.21 | 12 | 0 | 109 | 95 | 80
CCOC(=O)SC1=N/C(=C\c2ccc(N(C)C)cc2)C(=O)S1 | 0.92 | -5 | 7 | 27* | 108 | 87
CCN(CC)c1ccc2cc(-c3nc4ccccc4[nH]3)c(=O)oc2c1 | -2.3 | 48* | 4 | 1.4* | 26* | 38
Cc1cc2c(=O)n(Cc3ccco3)c(SCC(=O)N3CCCc4ccccc43)nc2s1 | -1.8 | 11 | 0 | 62 | 89 | 78
CCCCOC(=O)Cn1c2ccc(OC)cc2c2nc3ccccc3nc21 | 0.16 | -19 | . | 28* | 71 | 68
O=C1CCCc2c1[nH]c1ccc(Cl)cc21 | -0.17 | -36 | . | 107 | 97 | 19*
COc1cccc(C(=O)Oc2c(CN3CCOCC3)cc(Cl)c3cccnc23)c1 | -0.62 | 9 | . | 1.5* | 6.5* | 72
COc1cc(-c2nnc(Sc3ccc(C(F)(F)F)cc3[N+](=O)[O-])o2)cc(OC)c1OC | -0.3 | 4 | . | 1.0* | 83 | 72
COc1cc(C(=O)OCCN2CCCCC2)ccc1O | 0.21 | 11 | . | . | . | .
CCOC(=O)CSC1=C(C#N)C(=O)NC(c2ccc(OC)c(OC)c2)S1 (centres undefined) | 0.43 | 6 | . | 6.6* | 77 | 73
CSc1ncc(Cl)c(C(=O)C(C#N)c2nc3c(C)cc(C)cc3c(=O)[nH]2)n1 (centres undefined) | -3* | . | 5 | 86 | 95 | 52
Cc1cc(NC(=O)CSc2nc(-c3ccco3)cc(C(F)(F)F)n2)no1 | 0.3 | -10 | 59* | . | . | .
